Test results as given in ChEMBL document CHEMBL1806473, “Structure-based optimization of click-based histone deacetylase inhibitors” (Eur J Med Chem, 2011).

Columns and labels:
[1] = tested on: SF-295; assay: Cytotoxicity against human SF295 cells; assay type: cell-based
Summary of the method: (§1)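 Tested in the NCI in vitro disease-oriented human tumour cell line screen, with screening performed by NCI. Growth was read by SRB signal over the drug incubation period at five concentrations: 100, 10, 1.0, 0.1 and 0.01 μM. GI50 is the concentration that reduces growth of treated cells to half that of control cells.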

[2] = tested on: SF-295; assay: Antiproliferative activity against human SF295 cells by SRB assay; assay type: functional
Summary of the method: (§2)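 Tested in the NCI in vitro human tumor cell line screen, run by the National Cancer Institute. Each compound was given at five concentrations (100, 10, 1.0, 0.1 and 0.01 μM). GI50 is the drug concentration that reduces growth of treated cells to half that of control cells during drug incubation, judged from the SRB signal.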

[3] = tested on: UO-31; assay: Antiproliferative activity against human UO31 cells by SRB assay; assay type: functional
Summary of the method: (§3)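 Cell growth was tested in the NIH in vitro disease-oriented human tumor cell line screen, which NCI ran for these compounds. Compounds were tested at five concentrations (100, 10, 1.0, 0.1 and 0.01 μM), and growth was read by SRB signal. GI50 is the drug concentration that reduces growth of treated cells to half that of control cells during drug incubation.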

[4] = tested on: NCI/ADR-RES; assay: Cytotoxicity against human NCI/ADR-RES cells; assay type: cell-based; summary of the method: as §1
[5] = tested on: LOX IMVI; assay: Antiproliferative activity against human LOXIMVI cells by SRB assay; assay type: functional; summary of the method: as §2
[6] = tested on: HT-29; assay: Antiproliferative activity against human HT-29 cells by SRB assay; assay type: functional; summary of the method: as §2
[7] = Cytotoxicity against human Hs 578T cells; assay type: cell-based
[8] = tested on: A549; assay: Cytotoxicity against human A549 cells; assay type: cell-based; summary of the method: as §1
[9] = tested on: SNB-19; assay: Cytotoxicity against human SNB19 cells; assay type: cell-based
Summary of the method: (§4)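 Screened by NCI in its in vitro disease-oriented human tumour cell line panel. Compounds tested at five concentrations (100, 10, 1.0, 0.1 and 0.01 μM). Growth read by sulforhodamine B (SRB) signal. GI50 is the concentration reducing growth of treated cells to half that of control cells during the drug incubation.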

[10] = tested on: SR; assay: Cytotoxicity against human SR cells; assay type: cell-based; summary of the method: as §4
[11] = tested on: OVCAR-8; assay: Cytotoxicity against human OVCAR8 cells; assay type: cell-based
[12] = tested on: HCT-116; assay: Antiproliferative activity against human HCT116 cells by SRB assay; assay type: functional; summary of the method: as §2
[13] = Antiproliferative activity against human Hs 578T cells by SRB assay; assay type: functional; summary of the method: as §2
[14] = tested on: OVCAR-3; assay: Antiproliferative activity against human OVCAR3 cells by SRB assay; assay type: functional; summary of the method: as §2
[15] = tested on: SF-268; assay: Antiproliferative activity against human SF268 cells by SRB assay; assay type: functional; summary of the method: as §2
[16] = tested on: SW-620; assay: Cytotoxicity against human SW620 cells; assay type: cell-based; summary of the method: as §4
[17] = tested on: NCI-H226; assay: Cytotoxicity against human NCI-H226 cells; assay type: cell-based
[18] = tested on: U-251; assay: Cytotoxicity against human U251 cells; assay type: cell-based; summary of the method: as §4
[19] = tested on: MCF7; assay: Cytotoxicity against human MCF7 cells; assay type: cell-based
[20] = tested on: UACC-62; assay: Antiproliferative activity against human UACC62 cells by SRB assay; assay type: functional; summary of the method: as §3
[21] = tested on: SN12C; assay: Antiproliferative activity against human SN12C cells by SRB assay; assay type: functional; summary of the method: as §2
[22] = tested on: CAKI-1; assay: Cytotoxicity against human Caki1 cells; assay type: cell-based
[23] = tested on: SF-539; assay: Antiproliferative activity against human SF539 cells by SRB assay; assay type: functional; summary of the method: as §2
[24] = tested on: SNB-75; assay: Antiproliferative activity against human SNB75 cells by SRB assay; assay type: functional; summary of the method: as §3
[25] = tested on: SK-MEL-28; assay: Antiproliferative activity against human SK-MEL-28 cells by SRB assay; assay type: functional; summary of the method: as §2
[26] = tested on: SN12C; assay: Cytotoxicity against human SN12C cells; assay type: cell-based; summary of the method: as §4
[27] = tested on: PC-3; assay: Cytotoxicity against human PC3 cells; assay type: cell-based
[28] = tested on: NCI-H460; assay: Cytotoxicity against human NCI-H460 cells; assay type: cell-based
[29] = tested on: HT-29; assay: Cytotoxicity against human HT-29 cells; assay type: cell-based; summary of the method: as §1
[30] = tested on: RPMI-8226; assay: Antiproliferative activity against human RPMI8226 cells by SRB assay; assay type: functional; summary of the method: as §2
[31] = tested on: SK-OV-3; assay: Cytotoxicity against human SKOV3 cells; assay type: cell-based
[32] = tested on: T47D; assay: Antiproliferative activity against human T47D cells by SRB assay; assay type: functional; summary of the method: as §3
[33] = tested on: 786-0; assay: Cytotoxicity against human 786-0 cells; assay type: cell-based
[34] = tested on: MCF7; assay: Antiproliferative activity against human MCF7 cells by SRB assay; assay type: functional; summary of the method: as §2
[35] = tested on: BT-549; assay: Antiproliferative activity against human BT549 cells by SRB assay; assay type: functional; summary of the method: as §2
[36] = tested on: OVCAR-3; assay: Cytotoxicity against human OVCAR3 cells; assay type: cell-based; summary of the method: as §1
[37] = tested on: ACHN; assay: Cytotoxicity against human ACHN cells; assay type: cell-based
[38] = tested on: HL-60(TB); assay: Cytotoxicity against human HL-60(TB) cells; assay type: cell-based
[39] = tested on: MOLT-4; assay: Cytotoxicity against human MOLT4 cells; assay type: cell-based
[40] = tested on: HOP-62; assay: Cytotoxicity against human HOP62 cells; assay type: cell-based; summary of the method: as §1
[41] = tested on: UACC-62; assay: Cytotoxicity against human UACC62 cells; assay type: cell-based; summary of the method: as §4
[42] = tested on: NCI/ADR-RES; assay: Antiproliferative activity against human NCI/ADR-RES cells by SRB assay; assay type: functional; summary of the method: as §2
[43] = tested on: EKVX; assay: Cytotoxicity against human EKVX cells; assay type: cell-based; summary of the method: as §1
[44] = tested on: SK-MEL-28; assay: Cytotoxicity against human SK-MEL-28 cells; assay type: cell-based
[45] = tested on: SF-539; assay: Cytotoxicity against human SF539 cells; assay type: cell-based; summary of the method: as §1
[46] = tested on: OVCAR-8; assay: Antiproliferative activity against human OVCAR8 cells by SRB assay; assay type: functional; summary of the method: as §2
[47] = tested on: MDA-MB-468; assay: Cytotoxicity against human MDA-MB-468 cells; assay type: cell-based; summary of the method: as §1
[48] = tested on: NCI-H322M; assay: Antiproliferative activity against human NCI-H322M cells by SRB assay; assay type: functional; summary of the method: as §2
[49] = tested on: SK-MEL-5; assay: Antiproliferative activity against human SK-MEL-5 cells by SRB assay; assay type: functional; summary of the method: as §2
[50] = tested on: KM12; assay: Cytotoxicity against human KM12 cells; assay type: cell-based
[51] = tested on: MDA-MB-468; assay: Antiproliferative activity against human MDA-MB-468 cells by SRB assay; assay type: functional; summary of the method: as §2
[52] = tested on: SNB-75; assay: Cytotoxicity against human SNB75 cells; assay type: cell-based; summary of the method: as §4

O=C(/C=C/c1ccc(CN(CCO)CCc2c[nH]c3ccccc23)cc1)NO [DACINOSTAT]
LC50 [1]: 6910 nM | GI50 [2]: 743 nM | GI50 [3]: 1120 nM | LC50 [4]: > 100000 nM | GI50 [5]: 1080 nM | GI50 [6]: 566 nM | LC50 [7]: > 100000 nM | LC50 [8]: 94600 nM | LC50 [9]: 31700 nM | LC50 [10]: > 100000 nM | LC50 [11]: 92500 nM | GI50 [12]: 347 nM | GI50 [13]: 619 nM | GI50 [14]: 1110 nM | GI50 [15]: 1530 nM | LC50 [16]: 81300 nM | LC50 [17]: 20000 nM | LC50 [18]: 5820 nM | LC50 [19]: > 100000 nM | GI50 [20]: 379 nM | GI50 [21]: 1620 nM | LC50 [22]: 5790 nM | GI50 [23]: 965 nM | GI50 [24]: 318 nM | GI50 [25]: 993 nM | LC50 [26]: > 100000 nM | LC50 [27]: 73500 nM | LC50 [28]: > 100000 nM | LC50 [29]: > 100000 nM | GI50 [30]: 523 nM | LC50 [31]: 28500 nM | GI50 [32]: 444 nM | LC50 [33]: 52400 nM | GI50 [34]: 730 nM | GI50 [35]: 3920 nM | LC50 [36]: 51000 nM | LC50 [37]: 94300 nM | LC50 [38]: > 100000 nM | LC50 [39]: 86900 nM | LC50 [40]: > 100000 nM | LC50 [41]: 6390 nM | GI50 [42]: 180 nM | LC50 [43]: > 100000 nM | LC50 [44]: 31900 nM | LC50 [45]: 57100 nM | GI50 [46]: 450 nM | LC50 [47]: 94300 nM | GI50 [48]: 2260 nM | GI50 [49]: 271 nM | LC50 [50]: 29900 nM | GI50 [51]: 452 nM | LC50 [52]: > 100000 nM
